What was measured:
[1] = Half life in simulated gastric fluid at 100 uM at pH 1.2 by HPLC analysis; format: physicochemical; conditions: for t1/2: simulated gi fluid, pH 1.2, 100 µM
Procedure, shortened: (§1)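 Meropenem or prodrug at 100 µM final (from a 5.0 mM DMSO stock) incubated at 37 °C in triplicate in simulated gastric fluid pH 1.2, 100 mM MES pH 6.0, or pH 7.4 buffer, after 2 min buffer pre-warming. Aliquots taken at 0–120 min and injected directly onto reversed-phase HPLC with UV at 300 nm. Half-life, % prodrug remaining at 120 min, or species concentration over time was reported.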

[2] = Half life in HEPES buffer at 100 uM at pH 7.4 by HPLC analysis; format: physicochemical; conditions: pH 7.4, 100 µM; procedure, shortened: as §1
[3] = Half life in Dunkin-Hartley guinea pig plasma at 5 mM by HPLC analysis; format: ADME, cell-free, Cavia porcellus; conditions: for t1/2: 5000 µM
Procedure, shortened: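 Pooled plasma from female Dunkin Hartley guinea pigs was pre-warmed 2 min at 37 °C, then prodrug was added from a 5.0 mM stock. Runs were in triplicate. Aliquots were taken at 0, 2.5, 5, 10, 15 and 30 min, quenched with an equal volume of acetonitrile, filtered and analysed by reversed-phase HPLC at 300 nm for half-life.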

Plasma = assay: (§2) Half life in human plasma at 5 mM by HPLC analysis; format: ADME, cell-free; conditions: 5000 µM
[4] = Prodrug stability in HEPES buffer assessed as prodrug remaining at 100 uM after 120 mins at pH 7.4 by HPLC analysis; format: physicochemical; conditions: pH 7.4, 2 h; procedure, shortened: as §1
[5] = Prodrug stability in MES buffer assessed as prodrug remaining at 100 uM after 120 mins at pH 6 by HPLC analysis; format: physicochemical; conditions: pH 6, 2 h; procedure, shortened: as §1
[6] = as §2; format: ADME, cell-free
[7] = Half life in MES buffer at 100 uM at pH 6 by HPLC analysis; format: physicochemical; conditions: pH 6, 100 µM; procedure, shortened: as §1
[8] = Stability in HEPES buffer assessed as prodrug conversion to meropenem at pH 7.4 by HPLC analysis; format: physicochemical; procedure, shortened: as §1
[9] = Stability in HEPES buffer assessed as prodrug conversion to 1-Benzosuberol at pH 7.4 by HPLC analysis; format: physicochemical
[10] = Chemical stability of the compound in simulated gastric fluid assessed as compound remaining at 10 uM after 60 mins at pH 1.2; format: physicochemical; conditions: read-out: Stability
[11] = Lipophilicity, log D of the compound; format: physicochemical; conditions: octanol/water
[12] = Chemical stability of the compound in simulated gastric fluid assessed as drug degradation at 10 uM after 30 mins at pH 1.2; format: physicochemical; conditions: read-out: Drug degradation

Row | Structure (SMILES) | t1/2 [1] [min] | t1/2 [2] [min] | t1/2 [3] [min] | t1/2 (Plasma) [min] | t1/2 [7] [min] | further results
1 | C[C@@H](O)[C@H]1C(=O)N2C(C(=O)OCOC(=O)O[C@@H]3CCCCc4ccccc43)=C(S[C@@H]3CN[C@H](C(=O)N(C)C)C3)[C@H](C)[C@H]12 | 11 | 27 | 0.9 | 34 | – | –
2 | CC(C)OC(=O)OC(C)OC(=O)C1=C(S[C@@H]2CN[C@H](C(=O)N(C)C)C2)[C@H](C)[C@@H]2[C@@H]([C@@H](C)O)C(=O)N12 (some centres not stated) | – | – | – | – | – | Stability ([4]; 2 h): 87%; half-life at 100 µM ([1]; simulated gastric fluid, pH 1.2): 9.8 min; Stability ([5]; 2 h): 92%; half-life at 5000 µM ([3]; Dunkin-Hartley): 1.4 min; half-life at 5000 µM [6]: 11 min
3 | C[C@@H](O)[C@H]1C(=O)N2C(C(=O)OCOC(=O)O[C@H]3CCc4ccccc43)=C(S[C@@H]3CN[C@H](C(=O)N(C)C)C3)[C@H](C)[C@H]12 | – | < 1 | – | – | – | –
4 | C[C@@H](O)[C@H]1C(=O)N2C(C(=O)OCOC(=O)O[C@H]3CCCc4ccccc43)=C(S[C@@H]3CN[C@H](C(=O)N(C)C)C3)[C@H](C)[C@H]12 | – | 1.4 | – | – | 0.9 | –
5 | C[C@@H](O)[C@H]1C(=O)N2C(C(=O)OCOC(=O)O[C@@H]3CCCc4ccccc43)=C(S[C@@H]3CN[C@H](C(=O)N(C)C)C3)[C@H](C)[C@H]12 | – | 1.5 | – | – | 0.96 | –
6 | C[C@@H](O)[C@H]1C(=O)N2C(C(=O)OCOC(=O)O[C@H]3CCCCc4ccccc43)=C(S[C@@H]3CN[C@H](C(=O)N(C)C)C3)[C@H](C)[C@H]12 | 9.3 | 28 | 1.3 | 44 | 32 | Drug metabolism [8]: Active; Drug metabolism [9]: Active
7 | CC(=O)N1C[C@@H](SC2=C(C(=O)OCOC(=O)O[C@H]3CCCCc4ccccc43)N3C(=O)[C@H]([C@@H](C)O)[C@H]3[C@H]2C)C[C@H]1C(=O)N(C)C | 7 | 28 | – | – | 28 | –
8 | C[C@@H](O)[C@H]1C(=O)N2C(C(=O)OCOC(=O)OC3Cc4ccccc4C3)=C(S[C@@H]3CN[C@H](C(=O)N(C)C)C3)[C@H](C)[C@H]12 | 13 | – | 0.9 | 4.3 | – | Stability [4]: 70%; Stability [5]: 96%
9 | CC(OC(=O)O[C@H]1CCCCc2ccccc21)OC(=O)C1=C(S[C@@H]2CN[C@H](C(=O)N(C)C)C2)[C@H](C)[C@@H]2[C@@H]([C@@H](C)O)C(=O)N12 (mixture of isomers) | 18 | 64 | – | – | 80 | –
10 | C[C@@H](O)[C@H]1C(=O)N2C(C(=O)OCOC(=O)OC3CCc4ccccc4C3)=C(S[C@@H]3CN[C@H](C(=O)N(C)C)C3)[C@H](C)[C@H]12 (mixture of isomers) | 14 | – | 1.7 | 8.1 | – | Stability [4]: 78%; Stability [5]: 93%
11 | C[C@@H](O)[C@H]1C(=O)N2C(C(=O)OCOC(=O)OC3CCCc4ccccc4C3)=C(S[C@@H]3CN[C@H](C(=O)N(C)C)C3)[C@H](C)[C@H]12 (mixture of isomers) | 21 | – | 1.9 | 23 | – | Stability [4]: 79%; Stability [5]: 96%
12 | CC(C)OC(=O)OC(C)OC(=O)C1=C(S[C@@H]2CN[C@H](C(=O)N(C)C)C2)[C@H](C)[C@@H]2[C@@H]([C@@H](C)O)C(=O)N12 (single isomer, unassigned; diastereomer 1) | 8.8 | – | 6.5 | 108 | – | Stability ([4]; 2 h): 90%; Stability ([5]; 2 h): 94%
13 | Nc1nc(/C(=C/CC(=O)O)C(=O)N[C@@H]2C(=O)N3C(C(=O)O)=CCS[C@H]23)cs1 [CEFTIBUTEN] | – | – | – | – | – | remaining at 1 h, 10 µM [10]: 94%
14 | C[C@@H](O)[C@H]1C(=O)N2C(C(=O)O)=C([C@H]3CCCO3)S[C@H]12 [FAROPENEM] | – | – | – | – | – | remaining at 1 h, 10 µM [10]: 70%
15 | C[C@@H](O)[C@H]1C(=O)N2C(C(=O)O)=C(S[C@@H]3CN[C@H](C(=O)N(C)C)C3)[C@H](C)[C@H]12 [MEROPENEM] | – | – | – | – | – | logD [11]: < 2.5; degraded at 0.5 h, 10 µM [12]: 80%; remaining at 1 h, 10 µM [10]: 5%
